The source made the active and inactive calls. The calls are words filed in the database; no cut-off is given here.
Tests used:
MDA-MB-231 [1] = test: Cell cycle arrest in human MDA-MB-231 cells assessed as accumulation at S phase at 3 uM measured after 24 hrs by propidium iodide staining based flow cytometry (reference value: 12%); assay type: functional
MDA-MB-231 [2] = test: Cell cycle arrest in human MDA-MB-231 cells assessed as accumulation at sub-G0 phase at 1 uM measured after 24 hrs by propidium iodide staining based flow cytometry (reference value: 3%); assay type: functional
MDA-MB-231 [3] = test: Antiproliferative activity against human MDA-MB-231 cells measured after 48 hrs by MTT assay; assay type: functional, cell-based; conditions: MDA-MB-231, 48 h
How it was run: (§1)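 Cells kept in 10% FBS medium with penicillin/streptomycin/L-glutamine at 37 °C, 5% CO2 (MDA-MB-231 in DMEM, K562 in RPMI 1640). Viability read by MTT reduction to formazan after 48 h of exposure. IC50 obtained by nonlinear regression against vehicle control, given as mean ±SD of three independent experiments (n = 2 where footnoted).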

MDA-MB-231 [4] = test: Cell cycle arrest in human MDA-MB-231 cells assessed as accumulation at G2 phase at 3 uM measured after 24 hrs by propidium iodide staining based flow cytometry (reference value: 23%); assay type: functional
MDA-MB-231 [5] = test: Cell cycle arrest in human MDA-MB-231 cells assessed as accumulation at G1 phase at 30 uM measured after 24 hrs by propidium iodide staining based flow cytometry (reference value: 62%); assay type: functional
MDA-MB-231 [6] = test: Cell cycle arrest in human MDA-MB-231 cells assessed as accumulation at G1 phase at 3 uM measured after 24 hrs by propidium iodide staining based flow cytometry (reference value: 62%); assay type: functional
MDA-MB-231 [7] = test: Induction of apoptosis in human MDA-MB-231 cells assessed as increase in early apoptotic cells at 10 umol/L measured after 4 to 24 hrs by annexin-V-FITC/7-AAD staining based flow cytometric analysis; assay type: functional, cell-based
K562 [8] = test: Induction of superoxide generation in human K562 cells at 5 umol/L measured after 24 hrs in presence of NQO1 inhibitor dicoumarol by DHE staining based flow cytometry; assay type: functional, cell-based
How it was run: (§2)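 Cells were treated with compound at 5 μmol/L or DMSO for 24 h, with or without dicoumarol preincubation (5 μmol/L, 30 min), then stained with DHE for 30 min. 2-OH-DHE fluorescence was read by flow cytometry and expressed relative to vehicle control. At least three independent measurements.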

MDA-MB-231 [9] = test: Induction of apoptosis in human MDA-MB-231 cells assessed as viable cells at 10 umol/L measured after 8 hrs by annexin-V-FITC/7-AAD staining based flow cytometric analysis (reference value: 97 to 98%); assay type: functional; conditions: MDA-MB-231, 8 h, read-out: Activity
MDA-MB-231 [10] = test: Cell cycle arrest in human MDA-MB-231 cells assessed as accumulation at G1 phase at 1 uM measured after 24 hrs by propidium iodide staining based flow cytometry (reference value: 62%); assay type: functional
MDA-MB-231 [11] = test: Cell cycle arrest in human MDA-MB-231 cells assessed as accumulation at G2 phase at 30 uM measured after 24 hrs by propidium iodide staining based flow cytometry (reference value: 23%); assay type: functional
MDA-MB-231 [12] = test: Cell cycle arrest in human MDA-MB-231 cells assessed as accumulation at S phase at 1 uM measured after 24 hrs by propidium iodide staining based flow cytometry (reference value: 12%); assay type: functional
[13] = target: T1, Signal transducer and activator of transcription 3 (Homo sapiens, UniProt P40763); test: Inhibition of STAT3 phosphorylation at Y705 in human MDA-MB-231 cells after 4 hrs by HTRF assay; assay type: cell-based
How it was run: (§3)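 MDA-MB-231 cells (10^5/well) were left to adhere overnight, serum-starved for 4 h in DMEM, then treated with 0.1–30 μmol/L compound (0.5% final DMSO) for 4 h at 37 °C. Lysates were incubated 24 h at room temperature with Eu-cryptate/d2 antibody pairs for phospho-STAT3 (Y705) or total STAT3. The 665/620 nm HTRF ratio was taken and phospho/total normalized. EC50 was obtained by nonlinear regression.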

MDA-MB-231 [14] = test: Cell cycle arrest in human MDA-MB-231 cells assessed as accumulation at G2 phase at 1 uM measured after 24 hrs by propidium iodide staining based flow cytometry (reference value: 23%); assay type: functional
MDA-MB-231 [15] = test: Cell cycle arrest in human MDA-MB-231 cells assessed as accumulation at sub-G0 phase at 3 uM measured after 24 hrs by propidium iodide staining based flow cytometry (reference value: 3%); assay type: functional
[16] = target: T1, Signal transducer and activator of transcription 3; test: Inhibition of STAT3 phosphorylation at Y705 in human MDA-MB-231 cells assessed as reduction in ratio of phosphorylated STAT3 to total STAT3 level after 4 hrs by HTRF assay; assay type: cell-based; how it was run: as §3
MDA-MB-231 [17] = test: Induction of apoptosis in human MDA-MB-231 cells assessed as late apoptotic cells at 10 umol/L measured after 4 hrs by annexin-V-FITC/7-AAD staining based flow cytometric analysis relative to control; assay type: functional
K562 [18] = test: Antiproliferative activity against human K562 cells measured after 48 hrs by MTT assay; assay type: functional, cell-based; conditions: K562, 48 h; how it was run: as §1
MDA-MB-231 [19] = test: Induction of apoptosis in human MDA-MB-231 cells assessed as viable cells at 10 umol/L measured after 2 hrs by annexin-V-FITC/7-AAD staining based flow cytometric analysis (reference value: 97 to 98%); assay type: functional; conditions: MDA-MB-231, 2 h, read-out: Activity
MDA-MB-231 [20] = test: Cell cycle arrest in human MDA-MB-231 cells assessed as accumulation at sub-G0 phase at 30 uM measured after 24 hrs by propidium iodide staining based flow cytometry (reference value: 3%); assay type: functional
MDA-MB-231 [21] = test: Induction of apoptosis in human MDA-MB-231 cells assessed as late apoptotic cells at 10 umol/L measured after 24 hrs by annexin-V-FITC/7-AAD staining based flow cytometric analysis relative to control; assay type: functional
MDA-MB-231 [22] = test: Induction of apoptosis in human MDA-MB-231 cells assessed as late apoptotic cells at 10 umol/L measured after 8 hrs by annexin-V-FITC/7-AAD staining based flow cytometric analysis relative to control; assay type: functional
MDA-MB-231 [23] = test: Cell cycle arrest in human MDA-MB-231 cells assessed as accumulation at G2 phase at 10 uM measured after 24 hrs by propidium iodide staining based flow cytometry (reference value: 23%); assay type: functional
[24] = target: T1, Signal transducer and activator of transcription 3; test: Binding affinity to STAT3 in human MDA-MB-231 cells at 100 uM treated for 1 hr followed by thermolysin addition measured after 30 mins by DARTS-Western blot analysis; assay type: cell-based
How it was run: (§4)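 A nondenaturing lysate of MDA-MB-231 cells (M-PER with protease and phosphatase inhibitors) was incubated with compound at 100 μmol/L or DMSO for 1 h at room temperature in the dark. TNC buffer pH 8.0 was added, then thermolysin (1:3000 of protein) for 30 min at room temperature; undigested controls were kept. Run on SDS-PAGE with 10 μg protein per lane, then Western blot with anti-STAT3.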

MDA-MB-231 [25] = test: Cell cycle arrest in human MDA-MB-231 cells assessed as accumulation at G1 phase at 10 uM measured after 24 hrs by propidium iodide staining based flow cytometry (reference value: 62%); assay type: functional
MDA-MB-231 [26] = test: Effect on total STAT3 level in human MDA-MB-231 cells at 0.1 to 30 umol/L after 4 hrs by HTRF assay; assay type: cell-based; conditions: mda-mb-231, 4 h; how it was run: as §3
MDA-MB-231 [27] = test: Induction of apoptosis in human MDA-MB-231 cells assessed as viable cells at 10 umol/L measured after 4 hrs by annexin-V-FITC/7-AAD staining based flow cytometric analysis (reference value: 97 to 98%); assay type: functional; conditions: MDA-MB-231, 4 h, read-out: Activity
MDA-MB-231 [28] = test: Cell cycle arrest in human MDA-MB-231 cells assessed as accumulation at S phase at 30 uM measured after 24 hrs by propidium iodide staining based flow cytometry (reference value: 12%); assay type: functional
MDA-MB-231 [29] = test: Induction of apoptosis in human MDA-MB-231 cells assessed as late apoptotic cells at 10 umol/L measured after 4 hrs by annexin-V-FITC/7-AAD staining based flow cytometric analysis relative to control
[30] = target: T1, Signal transducer and activator of transcription 3; test: Binding affinity to STAT3 in human MDA-MB-231 cells at 100 uM measured after 1 hr by DARTS-Western blot analysis; assay type: cell-based; how it was run: as §4
MDA-MB-231 [31] = test: Cell cycle arrest in human MDA-MB-231 cells assessed as accumulation at S phase at 10 uM measured after 24 hrs by propidium iodide staining based flow cytometry (reference value: 12%); assay type: functional
MDA-MB-231 [32] = test: Induction of apoptosis in human MDA-MB-231 cells assessed as viable cells at 10 umol/L measured after 6 hrs by annexin-V-FITC/7-AAD staining based flow cytometric analysis (reference value: 97 to 98%); assay type: functional; conditions: MDA-MB-231, 6 h, read-out: Activity
MDA-MB-231 [33] = test: Induction of apoptosis in human MDA-MB-231 cells assessed as viable cells at 10 umol/L measured after 24 hrs by annexin-V-FITC/7-AAD staining based flow cytometric analysis (reference value: 97 to 98%); assay type: functional; conditions: MDA-MB-231, 24 h, read-out: Activity
MDA-MB-231 [34] = test: Cell cycle arrest in human MDA-MB-231 cells assessed as accumulation at sub-G0 phase at 10 uM measured after 24 hrs by propidium iodide staining based flow cytometry (reference value: 3%); assay type: functional
MDA-MB-231 [35] = test: Induction of superoxide generation in human MDA-MB-231 cells at 5 umol/L measured after 24 hrs by DHE staining based flow cytometry; assay type: functional, cell-based; how it was run: as §2
MDA-MB-231 [36] = test: Induction of apoptosis in human MDA-MB-231 cells assessed as late apoptotic cells at 10 umol/L measured after 6 hrs by annexin-V-FITC/7-AAD staining based flow cytometric analysis relative to control; assay type: functional
MDA-MB-231 [37] = test: Induction of apoptosis in human MDA-MB-231 cells assessed as early apoptotic cells at 10 umol/L measured after 6 hrs by annexin-V-FITC/7-AAD staining based flow cytometric analysis relative to control; assay type: functional
MDA-MB-231 [38] = test: Induction of apoptosis in human MDA-MB-231 cells assessed as early apoptotic cells at 10 umol/L measured after 8 hrs by annexin-V-FITC/7-AAD staining based flow cytometric analysis relative to control; assay type: functional
MDA-MB-231 [39] = test: Induction of superoxide generation in human MDA-MB-231 cells at 5 umol/L measured after 24 hrs in presence of NQO1 inhibitor dicoumarol by DHE staining based flow cytometry; assay type: functional, cell-based; how it was run: as §2
MDA-MB-231 [40] = test: Induction of apoptosis in human MDA-MB-231 cells assessed as early apoptotic cells at 10 umol/L measured after 24 hrs by annexin-V-FITC/7-AAD staining based flow cytometric analysis relative to control; assay type: functional
K562 [41] = test: Induction of superoxide generation in human K562 cells at 5 umol/L measured after 24 hrs by DHE staining based flow cytometry; assay type: functional, cell-based; how it was run: as §2

T1 sequence (P40763 whole entry): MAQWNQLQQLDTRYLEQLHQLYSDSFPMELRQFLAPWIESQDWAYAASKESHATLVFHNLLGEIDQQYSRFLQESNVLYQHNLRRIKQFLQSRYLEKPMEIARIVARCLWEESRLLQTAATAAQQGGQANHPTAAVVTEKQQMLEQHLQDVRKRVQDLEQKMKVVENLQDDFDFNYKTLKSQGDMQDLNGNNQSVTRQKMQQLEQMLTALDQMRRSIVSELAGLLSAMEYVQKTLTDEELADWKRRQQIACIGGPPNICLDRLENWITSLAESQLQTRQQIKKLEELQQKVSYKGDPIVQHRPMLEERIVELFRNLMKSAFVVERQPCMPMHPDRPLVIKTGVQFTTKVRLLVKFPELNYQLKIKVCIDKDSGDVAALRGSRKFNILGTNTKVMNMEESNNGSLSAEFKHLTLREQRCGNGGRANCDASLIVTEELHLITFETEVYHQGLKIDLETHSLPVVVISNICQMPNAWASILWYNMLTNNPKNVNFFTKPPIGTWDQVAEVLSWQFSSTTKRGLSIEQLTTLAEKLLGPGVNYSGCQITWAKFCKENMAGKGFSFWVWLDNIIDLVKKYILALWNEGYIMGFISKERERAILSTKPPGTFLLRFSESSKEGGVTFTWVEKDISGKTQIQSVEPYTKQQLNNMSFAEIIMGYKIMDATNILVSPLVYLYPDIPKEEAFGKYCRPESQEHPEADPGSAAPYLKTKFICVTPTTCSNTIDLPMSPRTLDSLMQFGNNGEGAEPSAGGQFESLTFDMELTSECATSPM

| Structure (SMILES) | Activity (MDA-MB-231 [1]) | Activity (MDA-MB-231 [2]) | IC50 (MDA-MB-231 [3]) | Activity (MDA-MB-231 [4]) | Activity (MDA-MB-231 [5]) | Activity (MDA-MB-231 [6]) | Activity (K562 [8]) | viability at 10 µM (MDA-MB-231 [9]) | Activity (MDA-MB-231 [10]) | Activity (MDA-MB-231 [11]) | Activity (MDA-MB-231 [12]) | Activity (MDA-MB-231 [14]) | Activity (MDA-MB-231 [15]) | IC50 (K562 [18]) | viability at 10 µM (MDA-MB-231 [19]) | Activity (MDA-MB-231 [20]) | Activity (MDA-MB-231 [21]) | Activity (MDA-MB-231 [22]) | Activity (MDA-MB-231 [23]) | Activity (MDA-MB-231 [25]) | other results |
| --- | --- | --- | --- | --- | --- | --- | --- | --- | --- | --- | --- | --- | --- | --- | --- | --- | --- | --- | --- | --- | --- |
| CC(=O)c1cc2c(o1)-c1ccccc1C(=O)C2=O | 13% | 3% | 740 nM | 23% | 60% | 59% | inactive | 67% | 60% | 20% | 14% | 23% | 5% | 1100 nM | 93% | 5% | 89% | 31% | 20% | 63% | Activity (MDA-MB-231 [7]): inactive; EC50 [13]: 870 nM; EC50 [16]: 800 nM; Activity (MDA-MB-231 [17]): 14%; Activity [24]: Active; Activity (MDA-MB-231 [26]): Non-Toxic; viability at 10 µM (MDA-MB-231 [27]): 82%; Activity (MDA-MB-231 [28]): 15%; Activity (MDA-MB-231 [29]): 14%; Activity [30]: inactive; Activity (MDA-MB-231 [31]): 15%; viability at 10 µM (MDA-MB-231 [32]): 83%; viability at 10 µM (MDA-MB-231 [33]): 9%; Activity (MDA-MB-231 [34]): inactive |
| CC1(C)CCC2=C(O1)c1ccccc1C(=O)C2=O [LAPACHONE] | 14% | 4% | 4300 nM | 21% | 57% | 63% | inactive | 86% | 62% | 24% | 14% | 20% | 3% | 1600 nM | 97% | 3% | 48% | 8% | 27% | 53% | Activity (MDA-MB-231 [35]): inactive; Activity (MDA-MB-231 [36]): 7%; Activity (MDA-MB-231 [37]): 4%; Activity (MDA-MB-231 [38]): 7%; viability at 10 µM (MDA-MB-231 [27]): 93%; Activity (MDA-MB-231 [28]): 16%; Activity (MDA-MB-231 [39]): inactive; Activity (MDA-MB-231 [31]): 18%; Activity (MDA-MB-231 [40]): 15%; Activity (K562 [41]): inactive; viability at 10 µM (MDA-MB-231 [32]): 90%; viability at 10 µM (MDA-MB-231 [33]): 38%; Activity (MDA-MB-231 [34]): 3% |
